This is an account of results in PubChem BioAssay AID1517 (The Scripps Research Institute Molecular Screening Center, 2009).

Each structure is given as a SMILES string. This is one part of the list. Activity calls are given as the source filed them.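 How the source made its calls: active means percent inhibition of p97 ATPase above a set limit, the primary screen's mean plus 3 SD (cut at about 15% in these data); inactive means the rest.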

The target of the assay is Transitional endoplasmic reticulum ATPase (Homo sapiens) (UniProt P55072). The assay is described as follows: blockers of p97 ATP hydrolysis – biochemical, confirmation (AID 1517).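 Further: 0% = DMSO wells and 100% = wells lacking p97 protein.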 Conditions: recombinant p97 ATPase, Kinase-Glo ATP luminescence; at 8 µM; stronger effect = higher value. In outline: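 Assay system: recombinant p97 ATPase; Medium: Tris/MgCl2/EDTA/DTT buffer, pH 8.0; Times: 30 min compound–enzyme preincubation at 25 °C, then 3 h ATP reaction; Detection: Kinase-Glo luminescence.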
Transitional endoplasmic reticulum ATPase (Homo sapiens), sequence (P55072 whole entry, looked up): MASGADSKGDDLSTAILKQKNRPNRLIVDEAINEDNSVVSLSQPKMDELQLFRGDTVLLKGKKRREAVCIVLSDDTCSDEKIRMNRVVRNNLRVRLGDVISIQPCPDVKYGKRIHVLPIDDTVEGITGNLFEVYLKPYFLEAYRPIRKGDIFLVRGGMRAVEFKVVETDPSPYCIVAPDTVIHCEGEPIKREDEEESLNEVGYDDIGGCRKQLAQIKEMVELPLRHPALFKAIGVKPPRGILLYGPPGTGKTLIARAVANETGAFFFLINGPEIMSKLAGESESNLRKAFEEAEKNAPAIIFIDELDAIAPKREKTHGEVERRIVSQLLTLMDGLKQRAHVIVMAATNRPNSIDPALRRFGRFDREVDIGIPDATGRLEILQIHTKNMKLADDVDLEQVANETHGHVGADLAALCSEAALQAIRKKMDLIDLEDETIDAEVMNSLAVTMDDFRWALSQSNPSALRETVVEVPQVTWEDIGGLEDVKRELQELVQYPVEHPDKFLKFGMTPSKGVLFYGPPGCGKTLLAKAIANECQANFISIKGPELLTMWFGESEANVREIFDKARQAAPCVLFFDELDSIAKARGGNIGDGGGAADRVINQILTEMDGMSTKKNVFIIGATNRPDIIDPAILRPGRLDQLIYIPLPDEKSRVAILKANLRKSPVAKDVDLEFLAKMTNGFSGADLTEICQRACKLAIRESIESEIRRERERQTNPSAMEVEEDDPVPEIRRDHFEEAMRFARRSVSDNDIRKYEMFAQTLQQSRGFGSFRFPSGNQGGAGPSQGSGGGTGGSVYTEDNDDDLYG
One may read the inhibition as the change of the read-out against control, counted positive when it falls. With `[O-][n+]1onc2c1CCc1[nH]c(-c3ccccc3)nc1-2`, the inhibition is 39.8% (active).
`Oc1c(Cl)cc(Cl)c(Cl)c1Cc1c(O)c(Cl)cc(Cl)c1Cl`: the inhibition is 73.9% (active).
The figure for `COc1ccc(-c2[nH]ncc2/C=N/NC(=O)c2cc(Br)ccc2O)c(OC)c1` is 25.7% (active); for `COc1ccc(-c2cc(-c3ccc(N)cc3)nc(N)c2C#N)cc1OC` it is 19.8% (active).
Next, `Oc1c(C=Nc2cccc3nsnc23)ccc2ccccc12`: 4.01% (inactive); `CC(C(=O)O)n1cnc2sc3c(c2c1=O)CCCC3` (stereo not drawn): 6.68% (inactive).
The figure for `NC(N)=N/N=C/c1ccc(OCc2ccc(Cl)cc2Cl)cc1` is 37.7% (active); for `N#CC1=C(N)Oc2[nH]c(=S)[nH]c(=O)c2C12C(=O)Nc1ccccc12` (stereo not drawn) it is 25.8% (active).
Regarding `COc1ccc2c(c1)C(=C(C#N)C#N)C(=O)N2CCc1ccccc1`, the inhibition was 19.5% (active).
Next, `O=C(NNC(=S)Nc1ccccc1)c1cccc(S(=O)(=O)N2CCOCC2)c1`: 3.56% (inactive).
As to `CCC(C)NC(=O)CSC1=Nc2ccccc2C2=NC(CCC(=O)NCc3ccco3)C(=O)N12` (stereo not drawn), the inhibition was 4.93% (inactive).
For `C=CCn1c(=S)[nH]c2scc(-c3ccco3)c2c1=O`, the inhibition is 13.5% (inactive).
Next, `CC1CCCN(C(C(=O)Nc2ccc(C(C)C)cc2)c2ccc3c(c2)OCO3)C1` (stereo not drawn): -0.84% (inactive); `N#Cc1c(N2CCCCC2)nc(N)c2c(N)nc(SCC(=O)O)cc12`: 46% (active); `CCOc1c(Br)cc(/C=C2\C(=O)N(CCC#N)N=C2C)cc1OC`: 6.06% (inactive).
Next, `CCN(c1ccccc1)S(=O)(=O)c1ccc(N)cc1`: 1.51% (inactive); `O=C(OCC1O[C@@H](OC(=O)c2cc(O)c(O)c(O)c2)[C@@H](OC(=O)c2cc(O)c(O)c(O)c2)[C@@H](OC(=O)c2cc(O)c(O)c(O)c2)[C@@H]1OC(=O)c1cc(O)c(O)c(O)c1)c1cc(O)c(O)c(O)c1` (stereo partly drawn): 59.8% (active).
Turning to `Cc1no[n+]([O-])c1COc1ccccc1/C=C1\NC(=S)NC1=O`, the inhibition was 39.9% (active).
The figure for `CCN(CC)CCNC(=O)CCCCCn1c(=O)[nH]c2cc(C(=O)OC)ccc2c1=O` is 2.31% (inactive); for `O=C(/C=C/c1ccc(Cl)c([N+](=O)[O-])c1)c1ccc(O)cc1` it is 10.9% (inactive); for `Cc1[nH][nH]c(=O)c1C(c1ccc(-c2ccc(Cl)cc2)o1)c1c(C)[nH][nH]c1=O` it is 9.11% (inactive).
The figure for `CCOC(=O)N1CCC(c2cc(=O)n(-c3ccccc3)[nH]2)CC1` is 7.34% (inactive); for `N=C1C(c2nc3ccccc3s2)=C(O)CN1NC(=O)c1ccc([N+](=O)[O-])cc1` it is 37.1% (active); for `CCN1C(=O)/C(=C2/Sc3ccccc3N2CCCS(=O)(=O)O)SC1=S` it is 4.27% (inactive).
As to `Nc1ccc2nc3c(=O)[nH]c(=S)[nH]c3nc2c1`, the inhibition is 25.4% (active).
Next, `Clc1ccc(C2=CSC3=Nc4cccc5cccc(c45)N23)cc1`: 2.9% (inactive).
For `Cc1ccc2c(c1)NCC(C(=O)NC1CCC(C)CC1)O2` (stereo not drawn), the inhibition was 4.67% (inactive).
Next, `CC(=O)N1CCc2cc(Br)cc(S(=O)(=O)CCC(=O)Nc3c(C)n(C)n(-c4ccccc4)c3=O)c21`: 2.71% (inactive).
For the molecule `C=CCn1c(N)c(C(=O)OCC(C)C)c2nc3ccccc3nc21`, the inhibition is 18.1% (active).
The figure for `COc1ccccc1C1C(C#N)=C(N)Oc2c1c(-c1ccccc1)nn2-c1ccccc1` (stereo not drawn) is 1.04% (inactive); for `COc1ccc(Cl)cc1C(=O)NNC(=O)c1nc2nc(C)cc(C)n2n1` it is 20.8% (active).
The figure for `O=C(c1[nH]ncc1-c1ccc(Cl)cc1)C1CO1` (stereo not drawn) is 12.5% (inactive); for `Cc1cc(C)c2cc(CN(Cc3nnnn3Cc3ccc(F)cc3)C3CCCC3)c(=O)[nH]c2c1` it is 4.43% (inactive).
